Measured values as given in publication PMC7245552 (Cell chemical biology, 2020).

Assays:
[1] = target: T1, K2P2.1 I110D/N147D (Mus musculus, UniProt P97438, I125D/N162D); assay: TEVC recordings in Xenopus oocytes, K2P2.1 I110D/N147D; format: cell-based, Murine; conditions: I110D/N147D pair; T = 298K
T1 sequence (P97438 1-411 isoform P97438-2 I110D/N147D): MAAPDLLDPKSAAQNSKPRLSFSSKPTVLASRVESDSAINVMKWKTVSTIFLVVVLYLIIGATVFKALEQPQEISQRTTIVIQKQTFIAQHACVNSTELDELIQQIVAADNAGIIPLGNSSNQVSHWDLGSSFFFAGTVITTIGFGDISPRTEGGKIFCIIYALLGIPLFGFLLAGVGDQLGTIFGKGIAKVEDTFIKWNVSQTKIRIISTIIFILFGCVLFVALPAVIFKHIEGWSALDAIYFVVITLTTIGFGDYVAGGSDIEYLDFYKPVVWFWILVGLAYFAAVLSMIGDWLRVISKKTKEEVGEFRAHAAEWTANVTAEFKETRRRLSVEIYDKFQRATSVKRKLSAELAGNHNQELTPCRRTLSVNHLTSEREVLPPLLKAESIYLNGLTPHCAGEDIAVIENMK
Outline: (§1)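 Coupling energy was computed as ΔΔGΩ = RT lnΩ, with R=1.987 cal mol−1 deg−1 and T=298 K. Inputs were RuR inhibition measurements by TEVC in X. laevis oocytes expressing murine mutant channels: −80 mV hold, 500 ms ramp −140 to +50 mV, ND96 perfusion. IC50s came from a Hill fit with coefficient −1.0, using ≥3 oocytes from ≥2 batches per point.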

[2] = target: T2, K2P2.1 I110D/N147E (Mus musculus, UniProt P97438, I125D/N162E); assay: TEVC recordings in Xenopus oocytes, K2P2.1 I110D/N147E; format: cell-based, Murine; conditions: I110D/N147E pair; T = 298K
T2 sequence (P97438 1-411 isoform P97438-2 I110D/N147E): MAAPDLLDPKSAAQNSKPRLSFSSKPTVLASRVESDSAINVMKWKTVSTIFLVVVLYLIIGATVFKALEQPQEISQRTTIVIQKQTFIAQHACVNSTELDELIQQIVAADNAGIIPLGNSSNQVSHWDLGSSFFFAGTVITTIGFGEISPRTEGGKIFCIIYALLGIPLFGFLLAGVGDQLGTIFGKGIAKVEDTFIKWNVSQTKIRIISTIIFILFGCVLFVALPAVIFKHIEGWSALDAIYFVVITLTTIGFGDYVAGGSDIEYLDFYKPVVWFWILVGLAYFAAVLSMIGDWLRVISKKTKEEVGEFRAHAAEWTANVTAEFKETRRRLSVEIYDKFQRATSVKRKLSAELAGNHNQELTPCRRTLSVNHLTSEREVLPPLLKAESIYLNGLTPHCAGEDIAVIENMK
Outline: as §1

[3] = target: T3, K2P2.1 I110E (Mus musculus, UniProt P97438, I125E); assay: TEVC recordings in Xenopus oocytes, K2P2.1 I110E; format: cell-based, Murine; conditions: K2P2.1 I110E versus K2P2.1 I110D
T3 sequence (P97438 1-411 isoform P97438-2 I110E): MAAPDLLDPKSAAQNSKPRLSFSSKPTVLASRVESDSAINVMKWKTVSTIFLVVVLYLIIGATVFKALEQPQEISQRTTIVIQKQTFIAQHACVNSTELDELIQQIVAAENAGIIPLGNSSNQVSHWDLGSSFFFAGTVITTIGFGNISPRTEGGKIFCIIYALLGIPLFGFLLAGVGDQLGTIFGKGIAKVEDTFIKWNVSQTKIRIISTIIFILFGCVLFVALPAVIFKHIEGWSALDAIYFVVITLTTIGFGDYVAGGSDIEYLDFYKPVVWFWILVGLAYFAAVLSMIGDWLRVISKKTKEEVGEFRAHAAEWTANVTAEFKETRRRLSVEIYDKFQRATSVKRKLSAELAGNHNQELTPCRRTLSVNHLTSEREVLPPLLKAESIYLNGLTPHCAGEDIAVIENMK
Outline: (§2)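 Murine channel cRNA (0.1–6 ng) injected into defolliculated stage V–VI X. laevis oocytes kept at 18°C in ND96 with antibiotics. TEVC 24–48 h later with constant ND96 perfusion; −80 mV hold, 500 ms ramp −140 to +50 mV. Ruthenium compounds were freshly dissolved in ND96. Block corrected for uninjected-oocyte basal current. ≥3 oocytes from ≥2 batches per point; IC50 from Hill fit, coefficient fixed −1.0.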

[4] = target: T4, K2P2.1 I110D (Mus musculus, UniProt P97438, I125D); assay: TEVC recordings in Xenopus oocytes, K2P2.1 I110D; format: cell-based, Murine
T4 sequence (P97438 1-411 isoform P97438-2 I110D): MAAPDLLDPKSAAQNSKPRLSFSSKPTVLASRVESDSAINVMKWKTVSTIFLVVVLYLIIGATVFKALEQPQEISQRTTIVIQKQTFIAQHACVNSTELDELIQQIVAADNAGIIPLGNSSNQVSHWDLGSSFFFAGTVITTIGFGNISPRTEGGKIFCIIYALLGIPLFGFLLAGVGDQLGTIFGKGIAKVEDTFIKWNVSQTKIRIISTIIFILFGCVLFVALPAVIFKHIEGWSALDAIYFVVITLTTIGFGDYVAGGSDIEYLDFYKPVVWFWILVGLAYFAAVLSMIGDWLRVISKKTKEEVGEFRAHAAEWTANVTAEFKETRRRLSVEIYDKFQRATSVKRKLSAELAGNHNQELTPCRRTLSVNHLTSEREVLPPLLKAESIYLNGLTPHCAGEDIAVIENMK

[5] = test system: K2P2.1 (TREK-1); conditions: read-out: EC50 (ML335) activation, ref Lolicato et al., 2017; cited from earlier work
[6] = target: T5, K2P10.1 (TREK-2) (Mus musculus, UniProt Q8BUW1); assay: TEVC recordings in Xenopus oocytes, K2P10.1; format: cell-based, Murine
T5 sequence (Q8BUW1 1-535): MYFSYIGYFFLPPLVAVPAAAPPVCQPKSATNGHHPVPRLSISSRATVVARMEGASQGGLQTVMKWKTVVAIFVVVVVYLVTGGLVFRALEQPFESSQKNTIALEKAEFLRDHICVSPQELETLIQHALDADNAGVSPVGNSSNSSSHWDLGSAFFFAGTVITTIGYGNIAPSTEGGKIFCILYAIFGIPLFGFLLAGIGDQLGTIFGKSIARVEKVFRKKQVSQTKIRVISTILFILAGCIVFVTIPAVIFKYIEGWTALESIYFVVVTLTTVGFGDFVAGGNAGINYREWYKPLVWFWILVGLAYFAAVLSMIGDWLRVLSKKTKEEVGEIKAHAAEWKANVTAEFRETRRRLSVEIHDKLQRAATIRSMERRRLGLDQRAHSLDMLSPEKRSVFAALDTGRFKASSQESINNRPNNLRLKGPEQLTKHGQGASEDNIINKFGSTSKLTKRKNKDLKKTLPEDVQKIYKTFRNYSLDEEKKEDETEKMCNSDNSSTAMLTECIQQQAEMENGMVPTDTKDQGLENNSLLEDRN
Outline: as §2

[7] = target: T6, K2P2.1 (TREK-1) (Mus musculus, UniProt P97438); assay: TEVC recordings in Xenopus oocytes, K2P2.1; format: cell-based, Murine; conditions: 100 μM Ru360 applied to K2P2.1 (TREK-1)
T6 sequence (P97438 1-411 isoform P97438-2): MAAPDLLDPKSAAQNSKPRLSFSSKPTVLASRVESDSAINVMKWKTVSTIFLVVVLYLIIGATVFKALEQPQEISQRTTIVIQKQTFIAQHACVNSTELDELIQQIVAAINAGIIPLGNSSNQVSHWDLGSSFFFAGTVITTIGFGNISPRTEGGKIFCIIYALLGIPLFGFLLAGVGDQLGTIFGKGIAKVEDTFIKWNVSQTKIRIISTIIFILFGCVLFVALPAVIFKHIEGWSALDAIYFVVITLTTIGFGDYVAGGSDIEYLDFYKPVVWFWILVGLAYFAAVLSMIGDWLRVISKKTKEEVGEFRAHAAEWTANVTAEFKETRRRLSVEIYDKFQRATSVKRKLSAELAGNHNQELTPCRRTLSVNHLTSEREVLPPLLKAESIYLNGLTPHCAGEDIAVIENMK
Outline: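 Oocytes expressing murine wild-type channel were perfused with ND96 until current was stable, then with 100 μM Ru360 freshly prepared in ND96 and kept light-protected, until current stabilised again. Currents were elicited from a −80 mV hold by a 500 ms ramp −140 to +50 mV. Fractional block was corrected for basal current averaged from uninjected oocytes (n=14).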

[8] = target: the molecule itself; assay: crystal structure

Molecule: N.N.N.N.N.N.N.N.N.N.N.N.N.N.[Cl-].[Cl-].[Cl-].[Cl-].[Cl-].[Cl-].[O-2].[O-2].[Ru+3].[Ru+3].[Ru+4] [RuR, Ruthenium Red]
- ΔΔG coupling energy, double mutant cycle analysis of RuR binding [1]: -17.2 kJ/mol
- ΔΔG coupling energy, double mutant cycle analysis of RuR binding [2]: -1.3 kJ/mol
- RuR inhibition fold weaker than that observed for K2P2.1 I110D [3]: ~ 50 fold

Molecule: CS(=O)(=O)Nc1ccc(C(=O)NCc2ccc(Cl)cc2Cl)cc1 [ML335]
- EC50 ([4]; read-out: EC50 (ML335) activation, TEVC): 11.8 ± 2.3 µM
- EC50 [5]: 14.3 ± 2.7 µM

Molecule: Ru360
- Ru360 IC50 fold weaker than that for RuR [6]: > 10 fold
- Effect on channel current [7]: no effect
- Ru360 IC50 fold weaker than that for RuR [4]: > 10 fold

B1: K2P2.1 (TREK-1)CRYST I110D (domain or fragment, mouse, UniProt P97438-2 21-322, looked up)
chain: SFSSKPTVLASRVESDSAINVMKWKTVSTIFLVVVLYLIIGATVFKALEQPQEISQRTTIVIQREKFLRAHPCVSDQELDELIQQIVAADNAGIIPLGASSNQVSHWDLGSSFFFAGTVITTIGFGNISPRTEGGKIFCIIYALLGIPLFGFLLAGVGDQLGTIFGKGIAKVEDTFIKWNVSQTKIRIISTIIFILFGCVLFVALPAVIFKHIEGWSALDAIYFVVITLTTIGFGDYVAGGSDIEYLDFYKPVVWFWILVGLAYFAAVLSMIGDWLRVICKKTKEAVGEFRAHAAEWTANVT
- binding result [8]: binds
